# Results taken from PubChem BioAssay AID743257 (The Scripps Research Institute Molecular Screening Center, 2014).
# Among all 2,900 compounds or so, about 1,900 (66%) were called active. So high a share suggests a set chosen from earlier hits. A selection follows. Unmarked numbers belong to inactive results.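 The calls were made as follows: active = mean inhibition across replicates above the hit cutoff set in the primary screen (cut at about 8.5% in these data); inactive = the rest.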
# Molecular target: Disintegrin and metalloproteinase domain-containing protein 17 (Homo sapiens) (UniProt P78536)
# Assay: inhibition of human ADAM17 protease activity – biochemical, QFRET peptide cleavage, confirmation (AID 743257);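 also: 0% = DMSO wells and 100% = marimastat wells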
# Conditions: recombinant ADAM17, EDANS/DABCYL QFRET peptide cleavage; at 6.95 µM; active compounds read high
# Outline: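 Test system: human ADAM17 enzyme, FRET peptide cleavage; medium: 50 mM HEPES buffer, pH 7.5, with 0.01% Brij; incubation: 30 min preincubation plus 3 h reaction at 25 °C; measured by: fluorescence at ex 359 nm, em 460 nm; control set: DMSO and 1 µM marimastat control wells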
# Chain of Disintegrin and metalloproteinase domain-containing protein 17 (Homo sapiens) (P78536 215-824 limits assumed): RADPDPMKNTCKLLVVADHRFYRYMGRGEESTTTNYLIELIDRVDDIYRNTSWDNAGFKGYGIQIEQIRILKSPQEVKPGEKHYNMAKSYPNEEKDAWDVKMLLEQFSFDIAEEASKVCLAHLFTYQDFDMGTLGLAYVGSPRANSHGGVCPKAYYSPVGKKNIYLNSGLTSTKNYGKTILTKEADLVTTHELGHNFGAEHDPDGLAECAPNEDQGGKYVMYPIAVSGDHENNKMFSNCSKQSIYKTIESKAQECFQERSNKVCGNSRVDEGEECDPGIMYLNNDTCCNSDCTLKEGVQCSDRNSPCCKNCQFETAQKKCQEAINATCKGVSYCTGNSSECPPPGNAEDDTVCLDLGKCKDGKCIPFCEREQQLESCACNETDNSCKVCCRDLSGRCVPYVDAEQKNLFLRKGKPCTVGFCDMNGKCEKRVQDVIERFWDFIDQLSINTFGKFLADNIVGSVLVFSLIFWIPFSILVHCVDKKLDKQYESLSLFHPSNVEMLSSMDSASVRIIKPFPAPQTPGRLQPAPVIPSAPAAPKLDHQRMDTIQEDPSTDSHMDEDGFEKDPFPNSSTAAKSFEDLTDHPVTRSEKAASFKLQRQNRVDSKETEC
row,Compound,inhibition
1,COC(=O)C1=C(c2ccc(-c3ccccc3)c(F)c2)C[C@@H]2CC[C@H]1N2C(=O)NCc1ccc(F)cc1,7.03%
2,CCOC(=O)CC(SP1(=S)OCC2(CCCCO2)C(C2CCCCO2)O1)C(=O)OCC (configuration not stated),24.1% (active)
